The nature of this assay: Cytotoxicity against human LTEDaro cells after 72 hrs by MTT assay. Format: functional, cell-based. In a few lines: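 LTEDaro cells (long-term estrogen-deprived MCF-7aro) seeded in custom medium for 24 h, then exposed to a range of concentrations in DMSO (final ≤0.1%) for 72 h, with vehicle-matched DMSO controls. Medium then replaced with 0.5 mg/ml MTT for 2 h at 37°C in CO2 incubator; formazan dissolved in DMSO and read at 570 nm; triplicates.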
Background: Tetrazolium assays rely on reduction of a dye to a coloured formazan, in cell work by metabolically active cells.
Usually IC50 stands for the point on the concentration scale where inhibition reaches its midpoint. Turning to `CC(C)c1ccc(COc2cc(NC(=O)Cc3ccccn3)ccc2N(C)S(C)(=O)=O)cc1`, the IC50 is 11.4 µM.

In turn, `Cc1cccc(C)c1COc1cc(NC(=O)Cc2cccnc2)ccc1N(C)S(C)(=O)=O` showed an IC50 of 22.5 µM.

For `CS(=O)(=O)Nc1ccc([N+](=O)[O-])cc1Oc1ccccc1` [NIMESULIDE], half-maximal inhibition (IC50) required 173 µM.

Compound `Cc1cccc(COc2cc(NC(=O)Cc3ccccn3)ccc2N(C)S(C)(=O)=O)c1` registered an IC50 of 14.9 µM. This IC50 is about 12-fold lower than that of the compound before.

Compound `CN(c1ccc(NC(=O)Cc2ccncc2)cc1OCc1cc(Cl)ccc1Cl)S(C)(=O)=O` had an IC50 of 7.64 µM.

In turn, `Cc1cc(C)c(COc2cc(NC(=O)Cc3cccnc3)ccc2N(C)S(C)(=O)=O)c(C)c1` yielded an IC50 of 10.4 µM.

Compound `Cc1cc(C)c(COc2cc(NC(=O)Cc3ccccn3)ccc2N(C)S(C)(=O)=O)c(C)c1` came in with an IC50 of 51.3 µM.

Take `CN(c1ccc(NC(=O)c2ccccc2)cc1OCc1cc(Cl)ccc1Cl)S(C)(=O)=O`: the IC50 was 2.15 µM.

In turn, `Cc1cccc(C)c1COc1cc(NC(=O)Cc2ccncc2)ccc1N(C)S(C)(=O)=O` displayed an IC50 of 19.9 µM. Against the preceding compound, the IC50 is about 9.3-fold higher.

Compound `CCCCCCOc1cc(NC(=O)Cc2ccncc2)ccc1N(C)S(C)(=O)=O` showed an IC50 of 9.56 µM.

`Cc1cccc(COc2cc(NC(=O)Cc3ccncc3)ccc2N(C)S(C)(=O)=O)c1` returned an IC50 of 16.1 µM. Compared with the last compound, the IC50 is about 1.7-fold higher.

On to `CCCCCCOc1cc(NC(=O)Cc2ccccn2)ccc1N(C)S(C)(=O)=O`, for which the midpoint of inhibition, the IC50, lay at 7.68 µM. Compared with the last compound, the IC50 is about 2.1-fold lower.

In turn, `Cc1cc(C)c(COc2cc(NC(=O)c3ccccc3)ccc2N(C)S(C)(=O)=O)c(C)c1` came in with an IC50 of 10.3 µM.

The compound `Cc1ccc(C)c(COc2cc(NC(=O)c3ccccc3)ccc2N(C)S(C)(=O)=O)c1` registered an IC50 of 4.68 µM. This IC50 is about 2.2-fold lower than that of the compound before.

Consider `Cc1cccc(COc2cc(NC(=O)C3CCCCC3)ccc2N(C)S(C)(=O)=O)c1`, for which the IC50 is 44.2 µM.

On to `CCCCCCOc1cc(NC(=O)Cc2cccnc2)ccc1N(C)S(C)(=O)=O`, for which it took 12.1 µM to reach half-maximal inhibition (IC50). This IC50 is about 3.7-fold lower than that of the compound before.

Consider `CC(C)c1ccc(COc2cc(NC(=O)Cc3cccnc3)ccc2N(C)S(C)(=O)=O)cc1`, for which the IC50 was found to be 8.26 µM.

Take `Cc1cccc(COc2cc(NC(=O)c3ccccc3)ccc2N(C)S(C)(=O)=O)c1`: the half-maximal inhibitory concentration (IC50) was 16.1 µM.

For the compound `Cc1ccccc1COc1cc(NC(=O)Cc2cccnc2)ccc1N(C)S(C)(=O)=O`, 71.5 µM corresponded to half-maximal inhibition (IC50).

For the compound `CN(c1ccc(NC(=O)C2CCCCC2)cc1OCc1cc(Cl)ccc1Cl)S(C)(=O)=O`, the IC50 was determined as 1 µM. This IC50 lies about 72-fold lower than the previous one.

The compound `Cc1ccccc1COc1cc(NC(=O)Cc2ccncc2)ccc1N(C)S(C)(=O)=O` showed an IC50 of 11.8 µM.

Turning to `Cc1ccc(C)c(COc2cc(NC(=O)Cc3ccccn3)ccc2N(C)S(C)(=O)=O)c1`, 174 µM corresponded to half-maximal inhibition (IC50).

`Cc1cccc(C)c1COc1cc(NC(=O)c2ccccc2)ccc1N(C)S(C)(=O)=O`: the IC50 worked out at 16.2 µM.

In turn, `Cc1ccccc1COc1cc(NC(=O)Cc2ccccn2)ccc1N(C)S(C)(=O)=O` displayed an IC50 of 93.9 µM. Against the preceding compound, the IC50 is about 5.8-fold higher.

`Cc1cc(C)c(COc2cc(NC(=O)C3CCCCC3)ccc2N(C)S(C)(=O)=O)c(C)c1` yielded an IC50 of 18.5 µM.

Regarding `CCCCCCOc1cc(NC(=O)C2CCCCC2)ccc1N(C)S(C)(=O)=O`, 6.98 µM corresponded to half-maximal inhibition (IC50).

`Cc1cccc(C)c1COc1cc(NC(=O)Cc2ccccn2)ccc1N(C)S(C)(=O)=O` showed an IC50 of 41.4 µM.

Compound `Cc1ccc(C)c(COc2cc(NC(=O)Cc3cccnc3)ccc2N(C)S(C)(=O)=O)c1` returned an IC50 of 1.69 µM.

Consider `CCCCCCOc1cc(NC(=O)c2ccccc2)ccc1N(C)S(C)(=O)=O`, for which the IC50 was 12 µM.

`CC(C)c1ccc(COc2cc(NC(=O)c3ccccc3)ccc2N(C)S(C)(=O)=O)cc1`: half-maximal inhibition (IC50) required 7.93 µM.

`Cc1cccc(COc2cc(NC(=O)Cc3cccnc3)ccc2N(C)S(C)(=O)=O)c1`: the IC50 worked out at 93.6 µM.

`Cc1ccccc1COc1cc(NC(=O)C2CCCCC2)ccc1N(C)S(C)(=O)=O`: the IC50 stood at 28.5 µM.

The compound `Cc1cccc(C)c1COc1cc(NC(=O)C2CCCCC2)ccc1N(C)S(C)(=O)=O` returned a half-maximal inhibitory concentration (IC50) of 39.4 µM.

Compound `Cc1cc(C)c(COc2cc(NC(=O)Cc3ccncc3)ccc2N(C)S(C)(=O)=O)c(C)c1` registered an IC50 of 13.2 µM.

Take `CC(C)c1ccc(COc2cc(NC(=O)C3CCCCC3)ccc2N(C)S(C)(=O)=O)cc1`: the IC50 is 16.1 µM.

The compound `CN(c1ccc(NC(=O)Cc2cccnc2)cc1OCc1cc(Cl)ccc1Cl)S(C)(=O)=O` yielded a 50% inhibitory concentration (IC50) of 14.1 µM.

As to `CN(c1ccc(NC(=O)Cc2ccccn2)cc1OCc1cc(Cl)ccc1Cl)S(C)(=O)=O`, the 50% inhibitory concentration (IC50) turned out to be 23.6 µM.

In turn, `Cc1ccc(C)c(COc2cc(NC(=O)Cc3ccncc3)ccc2N(C)S(C)(=O)=O)c1` yielded an IC50 of 2.37 µM. This IC50 is about 10-fold lower than that of the compound before.

In turn, `Cc1ccccc1COc1cc(NC(=O)c2ccccc2)ccc1N(C)S(C)(=O)=O` had an IC50 of 176 µM.

For `CC(C)c1ccc(COc2cc(NC(=O)Cc3ccncc3)ccc2N(C)S(C)(=O)=O)cc1`, the IC50 turned out to be 11.5 µM.

The record behind these values is ChEMBL document CHEMBL1154651, “Lead optimization of COX-2 inhibitor nimesulide analogs to overcome aromatase inhibitor resistance in breast cancer cells” (Bioorg Med Chem Lett, 2009).
